Here are results for 17 compounds from ChEMBL document CHEMBL1149202, “N-Aryl-gamma-lactams as integrin alphavbeta3 antagonists” (Bioorg Med Chem Lett, 2004).

The target of test [1] is Integrin alpha-V/beta-3 (Homo sapiens, UniProt P05106+P06756). The experiment in a line: Binding affinity towards vitronectin receptor (AlphaV-beta3 integrin). It counts as protein-complex assay. In outline:
(§1)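 Purified integrin (αvβ3; αIIbβ3) was bead-coupled overnight at 4 °C. Competitive electrochemiluminescent binding used Ru-labelled vitronectin for αvβ3 and Ru-labelled fibrinogen for αIIbβ3, in pH 7.5 Tris buffer with Ca2+, Mg2+, Mn2+, 1% BSA and 0.05% Tween-20, for 2 h at 25 °C. DMSO serial dilutions were used. Nonspecific binding was taken with excess unlabelled ligand or 5 mM EDTA. Ki came from a four-parameter fit, SD of ≥2 determinations.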

Test [2] deals with Integrin alpha-IIb/beta-3 (Homo sapiens, UniProt P05106+P08514). The experiment in a line: Affinity for alphaIIb-beta3 integrin. It counts as protein-complex assay. In outline:
as §1

Integrin alpha-V/beta-3, sequence (P05106 27-788 limits assumed): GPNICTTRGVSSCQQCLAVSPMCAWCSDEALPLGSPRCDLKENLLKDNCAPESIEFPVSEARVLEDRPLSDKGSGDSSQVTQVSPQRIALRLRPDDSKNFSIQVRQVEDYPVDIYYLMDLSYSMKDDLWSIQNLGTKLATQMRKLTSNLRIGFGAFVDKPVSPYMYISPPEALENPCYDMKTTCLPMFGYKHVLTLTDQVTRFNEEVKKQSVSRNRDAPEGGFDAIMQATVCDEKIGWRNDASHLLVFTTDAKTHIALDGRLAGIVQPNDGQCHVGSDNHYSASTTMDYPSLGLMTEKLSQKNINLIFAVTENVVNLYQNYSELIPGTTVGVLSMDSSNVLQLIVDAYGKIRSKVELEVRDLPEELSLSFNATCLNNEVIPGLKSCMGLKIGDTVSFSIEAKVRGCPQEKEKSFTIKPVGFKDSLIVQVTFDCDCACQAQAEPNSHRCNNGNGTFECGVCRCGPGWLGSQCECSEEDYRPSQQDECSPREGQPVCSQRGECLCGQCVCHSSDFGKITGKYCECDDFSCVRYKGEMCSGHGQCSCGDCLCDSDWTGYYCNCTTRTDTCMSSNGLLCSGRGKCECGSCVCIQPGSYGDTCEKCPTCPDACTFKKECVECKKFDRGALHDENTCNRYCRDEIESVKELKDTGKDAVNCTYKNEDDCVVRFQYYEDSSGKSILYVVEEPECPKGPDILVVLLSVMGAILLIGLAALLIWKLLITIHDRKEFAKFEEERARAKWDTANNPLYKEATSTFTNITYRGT
Integrin alpha-V/beta-3, sequence (P06756 31-889 limits assumed): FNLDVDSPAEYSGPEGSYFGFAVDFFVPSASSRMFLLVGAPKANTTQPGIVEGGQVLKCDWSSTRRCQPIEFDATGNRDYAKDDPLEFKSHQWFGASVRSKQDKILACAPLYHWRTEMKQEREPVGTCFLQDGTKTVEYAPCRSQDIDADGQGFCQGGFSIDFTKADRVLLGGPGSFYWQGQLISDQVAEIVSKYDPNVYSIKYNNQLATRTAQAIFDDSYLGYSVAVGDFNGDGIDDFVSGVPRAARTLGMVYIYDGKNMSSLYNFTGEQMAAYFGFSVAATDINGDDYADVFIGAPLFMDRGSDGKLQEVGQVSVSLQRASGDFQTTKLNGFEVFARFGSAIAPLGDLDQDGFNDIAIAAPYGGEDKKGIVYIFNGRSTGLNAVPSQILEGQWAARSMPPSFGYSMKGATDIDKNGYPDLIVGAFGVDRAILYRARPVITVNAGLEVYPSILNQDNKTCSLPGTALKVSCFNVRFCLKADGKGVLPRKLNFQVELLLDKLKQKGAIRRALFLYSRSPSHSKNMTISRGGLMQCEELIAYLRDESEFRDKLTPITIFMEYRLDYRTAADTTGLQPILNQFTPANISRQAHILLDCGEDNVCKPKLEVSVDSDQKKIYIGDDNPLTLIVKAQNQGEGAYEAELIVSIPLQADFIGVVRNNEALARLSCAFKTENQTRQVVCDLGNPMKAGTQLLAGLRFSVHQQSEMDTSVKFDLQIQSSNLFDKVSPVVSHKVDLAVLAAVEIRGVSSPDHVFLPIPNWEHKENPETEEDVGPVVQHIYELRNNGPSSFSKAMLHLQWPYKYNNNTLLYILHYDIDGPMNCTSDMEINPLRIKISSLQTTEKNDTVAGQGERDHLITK
Integrin alpha-V/beta-3, sequence (P06756 891-1048 limits assumed): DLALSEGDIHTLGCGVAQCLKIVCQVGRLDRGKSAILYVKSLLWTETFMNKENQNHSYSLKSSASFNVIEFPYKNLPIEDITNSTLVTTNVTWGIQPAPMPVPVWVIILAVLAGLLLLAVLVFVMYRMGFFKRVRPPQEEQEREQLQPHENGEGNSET
Integrin alpha-IIb/beta-3, sequence (P05106 27-788 limits assumed): as the sequence (P05106 27-788 limits assumed) above
Integrin alpha-IIb/beta-3, sequence (P08514 32-887 limits assumed): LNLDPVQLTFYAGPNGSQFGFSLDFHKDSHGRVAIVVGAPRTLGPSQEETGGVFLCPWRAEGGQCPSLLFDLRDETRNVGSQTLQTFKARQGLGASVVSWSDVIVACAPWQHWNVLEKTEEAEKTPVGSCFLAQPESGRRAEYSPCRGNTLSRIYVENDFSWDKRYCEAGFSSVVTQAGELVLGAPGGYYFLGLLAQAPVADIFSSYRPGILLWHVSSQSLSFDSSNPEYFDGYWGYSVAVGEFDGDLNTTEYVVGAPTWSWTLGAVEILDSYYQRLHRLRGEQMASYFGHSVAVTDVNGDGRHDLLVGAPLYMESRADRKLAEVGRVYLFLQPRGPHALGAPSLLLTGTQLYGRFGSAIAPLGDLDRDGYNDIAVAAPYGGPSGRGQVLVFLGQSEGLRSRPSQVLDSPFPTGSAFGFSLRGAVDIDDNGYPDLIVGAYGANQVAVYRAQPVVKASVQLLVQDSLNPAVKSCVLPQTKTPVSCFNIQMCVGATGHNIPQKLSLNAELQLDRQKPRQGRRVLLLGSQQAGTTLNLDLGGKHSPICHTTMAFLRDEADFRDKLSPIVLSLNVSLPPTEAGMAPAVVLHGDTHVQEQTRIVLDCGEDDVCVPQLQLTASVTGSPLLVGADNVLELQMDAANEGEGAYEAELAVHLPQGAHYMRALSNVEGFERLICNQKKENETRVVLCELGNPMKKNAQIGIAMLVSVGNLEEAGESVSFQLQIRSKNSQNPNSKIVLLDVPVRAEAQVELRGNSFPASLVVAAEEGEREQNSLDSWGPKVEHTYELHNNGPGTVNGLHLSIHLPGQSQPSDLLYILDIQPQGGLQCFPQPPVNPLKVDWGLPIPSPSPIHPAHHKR
Integrin alpha-IIb/beta-3, sequence (P08514 891-1039 limits assumed): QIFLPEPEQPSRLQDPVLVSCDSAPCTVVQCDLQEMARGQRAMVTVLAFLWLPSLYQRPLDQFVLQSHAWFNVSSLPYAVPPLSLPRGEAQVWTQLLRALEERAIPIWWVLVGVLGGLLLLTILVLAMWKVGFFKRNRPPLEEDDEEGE

Usually Ki stands for the dissociation constant of the complex between target and ligand, obtained from inhibition or displacement. Low readings indicate higher affinity, high ones lower affinity. As for `O=C(O)C[C@@H](NC(=O)[C@@H]1CC(=O)N(c2cccc(NC(=O)NCc3ccccc3)c2)C1)c1cccc(F)c1`, the Ki is 154 nM in test [1] and over 25000 nM in test [2].

On to `O=C(O)C[C@H](NC(=O)[C@@H]1CC(=O)N(c2cccc(NC3=NCCCN3)c2)C1)c1ccc2c(c1)OCO2`, for which the Ki in test [1] stood at 0.1 nM; in test [2], 2100 nM.

For the compound `NC(N)=Nc1ccc(Cl)c(N2CC(C(=O)NC(CC(=O)O)c3cccnc3)CC2=O)c1` (stereo not drawn), affinity in test [1] was put at a Ki of 52.7 nM.

Consider `NC(N)=Nc1ccc(F)c(N2CC(C(=O)NC(CC(=O)O)c3cccnc3)CC2=O)c1` (stereo not drawn), for which the affinity in test [1], expressed as Ki, was 2.9 nM.

As to `O=C(O)CC(NC(=O)C1CC(=O)N(c2cccc(NC(=O)NCc3ccccc3)c2)C1)c1ccccc1` (stereo not drawn), the affinity in test [1], expressed as Ki, was 70.9 nM.

As to `O=C(O)CC(NC(=O)C1CC(=O)N(c2cccc(NC3=NCCN3)c2)C1)c1cccnc1` (stereo not drawn), in test [1], the Ki amounted to 5.1 nM.

Take `O=C(O)CC(NC(=O)C1CC(=O)N(c2cc(NC3=NCCCN3)ccc2F)C1)c1ccc2c(c1)OCO2` (stereo not drawn): the affinity in test [1] corresponds to a Ki of 0.5 nM.

`O=C(O)CC(NC(=O)C1CC(=O)N(c2cccc(NC(=O)NCc3ccccc3)c2)C1)c1ccc2c(c1)OCO2` (stereo not drawn) registered a Ki in test [1] of 2.4 nM.

Regarding `O=C(O)C[C@H](NC(=O)[C@@H]1CC(=O)N(c2cccc(NC(=O)NCc3ccccc3)c2)C1)c1cccc(F)c1`, the Ki in test [1] is 10 nM; in test [2], over 25000 nM.

Consider `O=C(O)C[C@@H](NC(=O)[C@H]1CC(=O)N(c2cccc(NC(=O)NCc3ccccc3)c2)C1)c1cccc(F)c1`, for which the Ki is over 1000 nM in test [1] and over 25000 nM in test [2].

With `O=C(O)CC(NC(=O)C1CC(=O)N(c2cccc(NC3=NCCCN3)c2)C1)c1ccc2c(c1)OCO2` (stereo not drawn), the Ki in test [1] turned out to be 0.7 nM.

`O=C(O)CC(NC(=O)C1CC(=O)N(c2cccc(NC(=O)NCc3ccccc3)c2)C1)c1cccnc1` (stereo not drawn) yielded a Ki in test [1] of 10.4 nM.

Turning to `O=C(O)C[C@H](NC(=O)[C@H]1CC(=O)N(c2cccc(NC(=O)NCc3ccccc3)c2)C1)c1cccc(F)c1`, the values for the Ki in test [1] and in test [2] were over 1000 nM and over 25000 nM, respectively.

Compound `O=C(O)CC(NC(=O)C1CC(=O)N(c2cccc(NC(=O)NCc3ccccc3)c2)C1)c1cccc(F)c1` (stereo not drawn) yielded a Ki in test [1] of 11.1 nM.

Take `N=C(N)Nc1cccc(N2CC(C(=O)NC(CC(=O)O)c3cccnc3)CC2=O)c1` (stereo not drawn): in test [1], the affinity corresponds to a Ki of 16.6 nM.

`O=C(O)CC(NC(=O)C1CC(=O)N(c2cccc(NC3=NCCCN3)c2)C1)c1cccnc1` (stereo not drawn): affinity in test [1] was put at a Ki of 1.4 nM.

In the case of `O=C(O)C[C@@H](NC(=O)[C@@H]1CC(=O)N(c2cccc(NC3=NCCCN3)c2)C1)c1ccc2c(c1)OCO2`, the Ki in test [1] is 7.3 nM; in test [2] it was over 25000 nM.
